FLuc inhib CS: firefly luciferase enzyme inhibitors, primary screen, artefact control for luciferase-based inhibitor screens, biochemical, luminescence, ATPLite; Luciferin 4-monooxygenase (Photinus pyralis), P08659; 10 min; inhibition, % at 10 µM; 200,000 compounds, 1.5% hits; AID 1006, 2008;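 active means inhibition above about 50% when tested at 10 µM, limit read from the data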
Target sequence (P08659 whole entry, looked up): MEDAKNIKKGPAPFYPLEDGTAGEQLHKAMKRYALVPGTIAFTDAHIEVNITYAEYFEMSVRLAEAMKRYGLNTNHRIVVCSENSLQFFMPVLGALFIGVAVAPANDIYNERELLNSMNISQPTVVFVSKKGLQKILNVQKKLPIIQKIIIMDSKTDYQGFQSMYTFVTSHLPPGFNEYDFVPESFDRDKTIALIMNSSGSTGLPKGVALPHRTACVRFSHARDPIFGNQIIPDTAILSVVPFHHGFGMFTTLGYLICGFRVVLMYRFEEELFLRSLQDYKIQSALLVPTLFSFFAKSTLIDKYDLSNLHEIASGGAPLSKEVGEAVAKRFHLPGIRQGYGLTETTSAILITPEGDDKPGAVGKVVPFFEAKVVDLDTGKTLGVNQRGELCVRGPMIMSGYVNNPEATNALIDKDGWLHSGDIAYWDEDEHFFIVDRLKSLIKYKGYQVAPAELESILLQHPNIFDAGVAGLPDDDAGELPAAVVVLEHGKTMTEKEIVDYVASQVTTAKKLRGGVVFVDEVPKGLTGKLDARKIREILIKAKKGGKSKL
NF-kB neuron act: activators of NF-kB expression in neurons, primary screen, cell-based, HTS | AID 1239, 2008 | human neuronal cells, NF-kB reporter expression; active compounds read high | 190,000 compounds, 1.6% hits | fold change at 12.5 µM; in the data active means fold change above about 3.3
STAT1 act: STAT1 signaling activators, primary screen, cell-based, HTS, luciferase reporter. NIH 3T3 STAT1-luciferase reporter, IFN-gamma, luminescence; 100% = IFN-gamma alone, no compound. activation (% of control), % at 5.5 µM. 200,000 compounds, 2.6% hits. AID 932, 2007;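 active means activation above the screen-wide mean activation plus 3 SD, cut at about 130% in these data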
APP 5'UTR act: activators of APP 5'UTR luciferase reporter, primary screen, SH-SY5Y cells; activation, % at 2 µM; 190,000 compounds, 1% hits; SH-SY5Y APP 5'UTR luciferase reporter, luminescence; zero percent = DMSO vehicle wells; AID 1276, 2008;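 active means activation above a set limit, based on mean plus 3 SD of controls, cut at about 140% in these data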
FLuc act counter: FLuc activators, initial screening, artefact control for FLuc-dependent activation tests, biochemical, ATPlite luminescence. Luciferin 4-monooxygenase (Photinus pyralis), P08659. ATPlite luciferase biochemical, 10 min; 0 = ATP-free wells, 1 = DMSO control. activation factor at 10 µM. 200,000 tested, under 10 active. AID 1027, 2008;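 active means luciferase activation factor, scaled between plate controls, of at least 2 with compound at 10 µM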
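Material: Luciferase/luciferin reagent mix | Doses: Test compounds dosed from 2 mM stocks in 100% DMSO | Timing: 10 min incubation after luciferase reagent addition, room temperature | Measured by: Luminescence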
STAT1 act conf: STAT1 signaling activators, confirmation, cell-based, HTS, luciferase reporter; shares compounds with STAT1 act; NIH 3T3 STAT1-luciferase reporter, IFN-gamma potentiation, luminescence; 100% = IFN-gamma EC80 alone, no compound; activation (% of control), % at 5.7 µM; 1,200 compounds, 97% hits; AID 1262, 2008;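 active means activation above a set limit carried over from the earlier primary STAT1 screen, cut at about 140% in these data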
NFkB act: NF-kB reporter activators, TNF-alpha stimulated, counter-screen for STAT1 activator project, cell-based, HEK293T, luciferase luminescence; shares compounds with STAT1 act; 100% = TNF-alpha with vehicle only; activation (% of control), % at 5.7 µM; 1,200 compounds, 43% hits; AID 1306, 2008;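 active means activation above the mean of solvent-only control wells plus 3 SD, set per campaign, cut at about 130% in these data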;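 further: TNF-alpha given at a submaximal dose yielding about 80% of full reporter signal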
STAT3 act STAT1c: STAT3 reporter activation by STAT1 hits, confirmation, counter-screen for STAT1 activator project, U3A cells, luciferase, luminescence; shares compounds with STAT1 act; IL-6; cells lack STAT1; 100 = IL-6 alone, no compound effect; activation (% of control), % at 5.7 µM; 1,200 compounds, 46% hits; AID 1316, 2008;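 active means activation above the solvent-only control well mean plus 3 SD, set per plate batch, cut at about 110% in these data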;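 further: higher means more STAT3 reporter activation so hits are non-selective activators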
Large screens that a line does not name were inactive (follow-up assays come after a bar, where shown). Hits are enriched below; roughly 4.3% of the tested compounds scored in any of these assays.

O=C(Nc1ccc(O)cc1)c1c(O)c2c([nH]c1=O)CCCC2	STAT1 act 155, APP 5'UTR act 162 | STAT1 act conf 205 | NFkB act 139 | STAT3 act STAT1c inactive
C=CCNc1ncnc2c1cnn2-c1ccc(OC)cc1	FLuc inhib CS 59, NF-kB neuron act 4.5, STAT1 act 178, APP 5'UTR act 148 | STAT1 act conf 234 | NFkB act inactive | STAT3 act STAT1c inactive
COc1ncccc1-c1nnn(-c2ccc(F)cc2)n1	FLuc inhib CS 51, NF-kB neuron act 3.8, STAT1 act 155 | STAT1 act conf 194 | NFkB act inactive | STAT3 act STAT1c 112
COc1ccc2c(c1OC)C(=O)OC2Nc1nc(-c2ccc(-c3ccccc3)cc2)cs1 (stereo unspecified)	FLuc inhib CS 74, NF-kB neuron act 11, STAT1 act 181, APP 5'UTR act 179 | STAT1 act conf 232 | NFkB act 135 | STAT3 act STAT1c inactive
Cc1ccc2nc(NC(=O)CCn3cccc3)sc2c1	STAT1 act 152 | STAT1 act conf 141 | NFkB act inactive | STAT3 act STAT1c inactive
Nc1c2c(=O)oc(-c3ccccc3)cc2nn1-c1ccccc1	NF-kB neuron act 3.3, STAT1 act 177, APP 5'UTR act 150 | STAT1 act conf 203 | NFkB act inactive | STAT3 act STAT1c inactive
CCOc1ncccc1C(=O)OCC(=O)Nc1c(C)cc(C)cc1C	none
C=CCn1c(-c2ccc(OC)cc2)csc1=Nc1c(C)n(C)n(-c2ccccc2)c1=O	none
Cc1c(-c2ccc(Cl)cc2)oc(=O)c2c(N)n(-c3ccccc3)nc12	none
COc1ccccc1CNC(=O)c1cn(C)c2ccc(S(=O)(=O)N3CCCC3)cc2c1=O	none
CCCCOc1ccc(C(C)NC(=O)C2CCCN(S(=O)(=O)CCC)C2)cc1 (stereo unspecified)	none
O=C(CC1CCC1)NC(c1ccccc1)c1ccccc1	none
Cc1ccc(C(=O)Nc2nc3ccccc3s2)s1	FLuc inhib CS 60, NF-kB neuron act 4.2, STAT1 act 157, APP 5'UTR act 157 | STAT1 act conf 264 | NFkB act inactive | STAT3 act STAT1c inactive
O=C(CSc1nnc2ccccn12)N1CCc2ccccc2C1	none
c1ccc(-c2nc3ccccc3s2)nc1	FLuc inhib CS 61, NF-kB neuron act 4.7, STAT1 act 158 | STAT1 act conf 200 | NFkB act inactive | STAT3 act STAT1c inactive
O=C(Nc1ccc(-c2nc3ccccc3o2)cc1)c1cccnc1	STAT1 act 166 | STAT1 act conf 185 | NFkB act 146 | STAT3 act STAT1c inactive
CC(=O)Nc1sc(C)c(C)c1CN1CCN(Cc2ccccc2)CC1	none
c1cncc(-c2nnc(SCCSc3nnc(-c4cccnc4)o3)o2)c1	none (no result: FLuc inhib CS, NF-kB neuron act, FLuc act counter)
COc1ccc(C(C(N)=O)c2ncc(C(F)(F)F)cc2Cl)cc1OC (stereo unspecified)	none
COc1ccc(C(=O)NCc2nc3ccccc3[nH]2)cc1OC	none
CC(Sc1nnnn1-c1ccc(Cl)cc1)C(=O)NCC(=O)Nc1ccc(F)c(F)c1F (stereo unspecified)	none
O=C(NC1CC1)C1=C[C@H](C2CCCCC2)C[C@H](OCc2ccc(CO)cc2)O1	STAT1 act 158 | STAT1 act conf inactive | NFkB act inactive | STAT3 act STAT1c inactive
CC(=O)Nc1ccccc1OCc1nnc(-c2ccc(Cl)cc2)o1	none
COc1ccc(N=c2oc3ccc(OC)cc3cc2-c2nc3ccccc3[nH]2)cc1	none
C=CSc1sc(Cl)c(N2CCOCC2)c1[N+](=O)[O-]	none

Screening data: PubChem BioAssay, several laboratories
